NS3 helicase inh: inhibitors of HCV NS3 helicase, primary screen, biochemical, Cy5 molecular beacon fluorescence | AID 1800, 2009 | NS3 helicase DNA unwinding | inhibition, % at 10.9 µM | Hepatitis C virus NS3 helicase | hit rate 0.56% among 290,000;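 active = inhibition above the mean of all tested compounds plus 3 SD, set per campaign, cut at about 35% in these data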;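 note: 0% = DMSO wells and 100% = thioflavine S control wells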
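Assay system – hepatitis C virus NS3 helicase domain fragment enzyme · Buffer or medium – MOPS pH 6.5, MgCl2, DTT, Tween20, BSA · Reagent – Cy5/quencher beacon DNA duplex and ATP to start · Compound – single 10.9 µM dose · Timing – 1 h at 25 °C · Technique – Cy5 beacon fluorescence read at start and 1 h · Measure – % inhibition of unwinding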
ZTA counter: counter-screen for EBNA-1 inhibitors: inhibitors of Epstein-Barr virus ZTA. hit rate 0.15% among 320,000. inhibition, % at 11 µM. ZTA-DNA binding, fluorescence polarization; in the data active = inhibition above about 33%
Target sequence (P03206 whole entry, looked up): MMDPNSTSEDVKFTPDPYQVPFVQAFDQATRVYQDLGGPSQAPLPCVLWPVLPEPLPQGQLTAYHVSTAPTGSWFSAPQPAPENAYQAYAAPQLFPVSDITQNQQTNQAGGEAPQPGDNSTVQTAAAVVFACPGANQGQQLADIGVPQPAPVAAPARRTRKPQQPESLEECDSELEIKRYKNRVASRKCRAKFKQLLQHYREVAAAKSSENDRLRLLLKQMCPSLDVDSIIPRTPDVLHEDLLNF
FID counter: compounds displacing fluorescent DNA intercalator, primary screen, artefact control for HCV NS3 helicase inhibitor project, biochemical, FID fluorescence | DNA fluorescent intercalator displacement | inhibition, % at 7.9 µM | hit rate 0.17% among 290,000; in the data active = inhibition above about 37%;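 note: 0% = vehicle and 100% = reference compound; higher means more ethidium bromide displaced from hairpin DNA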
FGF22 binding-1: binders of human FGF22 protein, primary screen, FGF22 synaptogenesis inhibitor project, biophysical, thermal shift, single point. AID 651658, 2012. hit rate 1.5% among 340,000. recombinant FGF22 thermal shift, SYPRO orange fluorescence; percent of sucrose octasulfate shift, DMSO zero. activity (Tm shift, normalised), % at 9.99 µM;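 active = mean Tm shift, scaled 0 neutral to 100 positive control, at about 1.3% or above, every replicate too, limit read from the data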
Target sequence (Q9HCT0 whole entry, looked up): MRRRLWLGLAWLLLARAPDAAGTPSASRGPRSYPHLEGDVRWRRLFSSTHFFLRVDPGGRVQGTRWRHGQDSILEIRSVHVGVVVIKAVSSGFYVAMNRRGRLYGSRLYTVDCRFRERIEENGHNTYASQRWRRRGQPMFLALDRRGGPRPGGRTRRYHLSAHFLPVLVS
EBNA-1 inhibitor: EBNA-1 DNA-binding inhibitors, primary screen, biochemical, fluorescence polarization | hit rate 0.34% among 300,000 | inhibition, % at 14.8 µM; in the data active = inhibition above about 28%
GRIN3A LBD mod: binders of NR3A ligand-binding domain, primary screen, biophysical, differential scanning fluorimetry, uHTS; Glutamate receptor ionotropic, NMDA 3A (GRIN3A) ligand-binding domain; AID 1259313, 2017; hit rate 2.5% among 340,000; NR3A LBD differential scanning fluorimetry, Tm shift; 0% = protein alone, 100% = glycine-bound protein; Tm shift relative to glycine control, % at 25 µM;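 active = melting temperature shift of at least 10% of the positive control shift, at one fixed dose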
FGF22 binding-2: binders of human FGF22 protein, dose response, FGF22 synaptogenesis inhibitor project, biophysical, thermal shift, cherry-pick retest; thermal shift activity, °C (ΔTm) at 38 µM; hit rate 2% among 1,000; recombinant FGF22 thermal shift, SYPRO orange fluorescence; shares compounds with FGF22 binding-1; AID 720646, 2013;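 active = fitted rise in melting shift crosses a set limit at or below the top valid dose tested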
TSA no protein: compound-only thermal shift signal without protein, dose response, artefact control for FGF22 binder project, biochemical, cherry-picked samples, RT-PCR instrument | shares compounds with FGF22 binding-1 | compound-only SYPRO orange thermal shift counter-screen, no protein | AID 743019, 2013 | AC50, µM (top dose mostly 38 µM) | hit rate 2% among 1,000;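 active = rising signal whose fitted curve reaches the 0.54 level within the top valid dose, showing a melting point, actives reach about 13 µM in these data; inactive = the rest, including activity in the opposite direction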; note: value is where the raw curve crosses a fixed level and not half-maximal
* marks the source's active call; other numbers are inactive results; [ ] = dose if it differs, or a comment. Hits are enriched below; roughly 3.6% of the tested compounds scored in any of these assays.

Results for COCC(=O)N1[C@H](CO)[C@H](c2ccccc2)C12CN(C(=O)c1ccccc1)C2 ?
FGF22 binding-1: 1.3*; FGF22 binding-2: -0.03[42 µM]; TSA no protein: inactive

How did COc1ccc(/C=N/NC(=O)c2cccc([N+](=O)[O-])c2)cc1OC do in these assays?
NS3 helicase inh: 1.6; ZTA counter: 9.9; FID counter: -3.5; FGF22 binding-1: 1.6*; EBNA-1 inhibitor: 6.3; GRIN3A LBD mod: 1.6; FGF22 binding-2: 0.034; TSA no protein: inactive

How did Oc1ccc(/C=N/N=C/c2ccc(O)c(O)c2)cc1O do in these assays?
NS3 helicase inh: -0.9; ZTA counter: 8.1; FID counter: -5.5; FGF22 binding-1: 1.5*; EBNA-1 inhibitor: 3.2; GRIN3A LBD mod: 27.6*; FGF22 binding-2: 0.23; TSA no protein: 10.5µM*

How did O=C(Nc1nc(-c2ccco2)cs1)c1ccccc1 do in these assays?
NS3 helicase inh: 11.0; ZTA counter: -1.2; FID counter: -3.6; EBNA-1 inhibitor: -2.0; GRIN3A LBD mod: -10.5

Results for CO[C@H]1CN(C)C(=O)c2ccc(NC(C)=O)cc2OC[C@@H](C)N(CCC(F)(F)F)C[C@H]1C ?
FGF22 binding-1: -0.1

What do the screens show for `NS(=O)(=O)c1cccc(NC(=O)c2ccc(NS(=O)(=O)c3cccc([N+](=O)[O-])c3)cc2)c1`?
FGF22 binding-1: 3.1*; GRIN3A LBD mod: 29.8*; FGF22 binding-2: 0.27; TSA no protein: inactive

How did C[C@H](CO)N1C[C@H](C)[C@H](CN(C)CC2CCCCC2)Oc2ccc(NS(C)(=O)=O)cc2C1=O do in these assays?
FGF22 binding-1: -0.2

What do the screens show for `Cc1ccc(NC(=O)CC2S/C(=N/N=C/c3ccco3)NC2=O)cc1Cl` (configuration not stated)?
NS3 helicase inh: -7.3; ZTA counter: -11.8; FID counter: -2.4; FGF22 binding-1: 0.2; EBNA-1 inhibitor: -1.8; GRIN3A LBD mod: 4.3

What do the screens show for `Oc1ccc(-c2nnc(Nc3cccc(O)c3)c3ccccc23)cc1`?
NS3 helicase inh: -5.8; ZTA counter: 4.5; FID counter: -16.0; FGF22 binding-1: 1.9*; EBNA-1 inhibitor: -6.2; GRIN3A LBD mod: 13.4*; FGF22 binding-2: -0.137; TSA no protein: inactive

What do the screens show for `COCC(=O)N(C)C[C@@H]1Oc2cc(C3=CCCC3)ccc2S(=O)(=O)N([C@H](C)CO)C[C@@H]1C`?
FGF22 binding-1: -0.2

What do the screens show for `COc1ccc2cc(CCNC(=O)c3cc4ccccc4o3)c(=O)[nH]c2c1`?
NS3 helicase inh: -6.0; ZTA counter: 2.2; FID counter: -43.6; FGF22 binding-1: 1.8*; EBNA-1 inhibitor: -5.0; GRIN3A LBD mod: 20.7*; FGF22 binding-2: -0.059; TSA no protein: inactive

What do the screens show for `Cc1c(O)ccc(/C(Cc2ccc3ccccc3n2)=N\O)c1O`?
NS3 helicase inh: -7.4; ZTA counter: -6.4; FID counter: -14.2; EBNA-1 inhibitor: 15.3; GRIN3A LBD mod: -9.1

What do the screens show for `C=CCN(C(=O)c1csnn1)C(C(=O)NC1CCCCC1)c1ccc(Cl)cc1` (configuration not stated)?
NS3 helicase inh: 2.8; ZTA counter: 2.1; FID counter: -36.1; FGF22 binding-1: 1.5*; EBNA-1 inhibitor: -11.5; GRIN3A LBD mod: -2.2; FGF22 binding-2: -0.074; TSA no protein: inactive

Results for CC(=O)NS(=O)(=O)c1ccc(NC(=O)/C=C/c2cn(-c3ccccc3)nc2-c2ccccc2)cc1 ?
NS3 helicase inh: -62.7; ZTA counter: 13.8; FID counter: -17.7; FGF22 binding-1: -0.1; EBNA-1 inhibitor: 1.6; GRIN3A LBD mod: 7.1
